Data taken from paper PMC3467149 (ACS medicinal chemistry letters, 2012).
Like-named read-outs stand apart in the source and are kept apart here. Blank lines part the entries; values can stand above or below the compound they belong to.

Columns and labels:
[1] = target: LRRK2 (Mus musculus, UniProt Q5S006); experiment: KiNativ chemical proteomics of tissues from treated animals, LRRK2; format: in vivo; conditions: for LRRK2 target engagement (KiNativ): spleen
[2] = system: GFP-LRRK2[G2019S+A2016T] in HEK293 cells; experiment: Ser910/Ser935 phosphorylation in HEK293 cells, GFP-LRRK2[G2019S+A2016T]; format: cell-based; conditions: 90 min
Method in brief: (§1)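 HEK293 cells stably expressing the GFP-tagged LRRK2 mutant were treated with DMSO or increasing concentrations of test compound for 90 min. A reference LRRK2 inhibitor at 1 μM served as control. Cell lysates were immunoblotted for LRRK2 phospho-Ser910, phospho-Ser935 and total LRRK2.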

[3] = target: T1, GST-LRRKT[A2016T] (1,326–2,527) (Homo sapiens, UniProt Q5S007, A2016T); experiment: Biochemical inhibition of GST-LRRK2[A2016T]; conditions: 20 µM Nictide, 100 µM ATP
T1 sequence (Q5S007 1326-2527 A2016T): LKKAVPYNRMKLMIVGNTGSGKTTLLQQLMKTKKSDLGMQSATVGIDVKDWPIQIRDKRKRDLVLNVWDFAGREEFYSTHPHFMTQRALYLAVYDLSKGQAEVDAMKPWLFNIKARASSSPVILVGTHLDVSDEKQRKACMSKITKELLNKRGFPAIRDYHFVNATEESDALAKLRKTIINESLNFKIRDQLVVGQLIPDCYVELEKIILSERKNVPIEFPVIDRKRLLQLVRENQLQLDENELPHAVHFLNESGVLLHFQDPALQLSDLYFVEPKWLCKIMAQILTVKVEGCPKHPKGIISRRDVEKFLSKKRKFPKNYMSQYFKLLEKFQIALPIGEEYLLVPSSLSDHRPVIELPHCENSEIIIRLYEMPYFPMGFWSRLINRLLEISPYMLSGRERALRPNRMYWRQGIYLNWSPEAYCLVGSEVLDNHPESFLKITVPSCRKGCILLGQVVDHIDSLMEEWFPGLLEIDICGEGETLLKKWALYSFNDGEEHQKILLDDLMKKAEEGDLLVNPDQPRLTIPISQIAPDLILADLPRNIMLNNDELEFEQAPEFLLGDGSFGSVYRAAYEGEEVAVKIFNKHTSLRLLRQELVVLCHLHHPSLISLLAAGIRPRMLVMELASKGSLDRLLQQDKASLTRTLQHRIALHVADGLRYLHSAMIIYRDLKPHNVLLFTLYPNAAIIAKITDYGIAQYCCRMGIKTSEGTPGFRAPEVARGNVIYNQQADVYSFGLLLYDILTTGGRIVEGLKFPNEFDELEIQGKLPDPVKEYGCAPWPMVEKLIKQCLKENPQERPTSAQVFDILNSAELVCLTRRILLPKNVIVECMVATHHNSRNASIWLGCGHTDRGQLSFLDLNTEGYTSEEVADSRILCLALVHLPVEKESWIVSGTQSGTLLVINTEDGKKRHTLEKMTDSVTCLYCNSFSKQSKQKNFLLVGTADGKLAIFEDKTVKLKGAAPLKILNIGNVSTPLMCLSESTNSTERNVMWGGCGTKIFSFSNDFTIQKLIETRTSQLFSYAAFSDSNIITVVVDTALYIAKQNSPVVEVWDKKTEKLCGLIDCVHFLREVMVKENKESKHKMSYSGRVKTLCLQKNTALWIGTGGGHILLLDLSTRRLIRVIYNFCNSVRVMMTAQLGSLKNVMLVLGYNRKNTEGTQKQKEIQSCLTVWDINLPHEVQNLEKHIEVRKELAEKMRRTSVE

[4] = target: T2, TBK1 (Mus musculus, UniProt Q9WUN2); experiment: KiNativ chemical proteomics of tissues from treated animals, TBK1; format: in vivo; conditions: read-out: TBK1 inhibition (KiNativ)
T2 sequence (Q9WUN2 1-729): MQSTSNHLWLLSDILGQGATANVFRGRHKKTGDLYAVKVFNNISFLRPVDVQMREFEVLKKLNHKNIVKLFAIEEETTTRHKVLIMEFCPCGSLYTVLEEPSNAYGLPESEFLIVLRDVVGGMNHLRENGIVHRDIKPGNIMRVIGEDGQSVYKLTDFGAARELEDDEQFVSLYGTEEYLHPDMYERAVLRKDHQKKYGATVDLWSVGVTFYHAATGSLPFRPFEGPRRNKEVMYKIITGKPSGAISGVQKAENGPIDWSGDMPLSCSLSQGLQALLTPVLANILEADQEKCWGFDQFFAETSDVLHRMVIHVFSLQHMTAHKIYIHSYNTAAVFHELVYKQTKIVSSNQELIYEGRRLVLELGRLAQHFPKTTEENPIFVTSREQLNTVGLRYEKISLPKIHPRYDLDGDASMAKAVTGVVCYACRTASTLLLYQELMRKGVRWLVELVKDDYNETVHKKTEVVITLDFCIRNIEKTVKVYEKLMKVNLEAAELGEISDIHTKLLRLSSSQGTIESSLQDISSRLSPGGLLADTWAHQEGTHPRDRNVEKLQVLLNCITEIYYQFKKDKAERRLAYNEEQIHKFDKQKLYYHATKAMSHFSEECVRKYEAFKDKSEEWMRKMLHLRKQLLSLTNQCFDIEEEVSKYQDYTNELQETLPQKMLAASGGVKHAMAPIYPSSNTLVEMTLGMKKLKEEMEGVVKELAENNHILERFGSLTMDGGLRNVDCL

[5] = system: panel of 451 kinases; experiment: KinomeScan analysis; format: binding; conditions: 1 µM
[6] = system: LRRK2 Ser910/Ser935 phosphorylation; format: in vivo, mouse
Method in brief: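 Mice received the test compound intraperitoneally at 100, 50, 30 or 10 mg/kg. Brain, spleen and kidney were collected, and endogenous LRRK2 was resolved by SDS-PAGE. Blots were probed with phospho-specific antibodies to Ser910 and Ser935 and for total LRRK2, with quantitative analysis of the blots.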

[7] = system: GFP-LRRK2[A2016T] in HEK293 cells; experiment: Ser910/Ser935 phosphorylation in HEK293 cells, GFP-LRRK2[A2016T]; format: cell-based; conditions: 90 min
Method in brief: as §1

[8] = system: JNK1/2/3; experiment: KiNativ chemical proteomics of tissues from treated animals, JNK1/2/3; format: in vivo, mouse
[9] = system: >150 protein and lipid kinases; experiment: KiNativ chemical proteomics, other kinases of the panel; format: in vivo, mouse; conditions: any dose (3–100 mg/kg)
[10] = system: LRRK2 Ser910/Ser935 phosphorylation; conditions: intraperitoneal doses of up to 100 mg/Kg; cited from earlier work

Chain of LRRK2 (Q5S006 whole entry): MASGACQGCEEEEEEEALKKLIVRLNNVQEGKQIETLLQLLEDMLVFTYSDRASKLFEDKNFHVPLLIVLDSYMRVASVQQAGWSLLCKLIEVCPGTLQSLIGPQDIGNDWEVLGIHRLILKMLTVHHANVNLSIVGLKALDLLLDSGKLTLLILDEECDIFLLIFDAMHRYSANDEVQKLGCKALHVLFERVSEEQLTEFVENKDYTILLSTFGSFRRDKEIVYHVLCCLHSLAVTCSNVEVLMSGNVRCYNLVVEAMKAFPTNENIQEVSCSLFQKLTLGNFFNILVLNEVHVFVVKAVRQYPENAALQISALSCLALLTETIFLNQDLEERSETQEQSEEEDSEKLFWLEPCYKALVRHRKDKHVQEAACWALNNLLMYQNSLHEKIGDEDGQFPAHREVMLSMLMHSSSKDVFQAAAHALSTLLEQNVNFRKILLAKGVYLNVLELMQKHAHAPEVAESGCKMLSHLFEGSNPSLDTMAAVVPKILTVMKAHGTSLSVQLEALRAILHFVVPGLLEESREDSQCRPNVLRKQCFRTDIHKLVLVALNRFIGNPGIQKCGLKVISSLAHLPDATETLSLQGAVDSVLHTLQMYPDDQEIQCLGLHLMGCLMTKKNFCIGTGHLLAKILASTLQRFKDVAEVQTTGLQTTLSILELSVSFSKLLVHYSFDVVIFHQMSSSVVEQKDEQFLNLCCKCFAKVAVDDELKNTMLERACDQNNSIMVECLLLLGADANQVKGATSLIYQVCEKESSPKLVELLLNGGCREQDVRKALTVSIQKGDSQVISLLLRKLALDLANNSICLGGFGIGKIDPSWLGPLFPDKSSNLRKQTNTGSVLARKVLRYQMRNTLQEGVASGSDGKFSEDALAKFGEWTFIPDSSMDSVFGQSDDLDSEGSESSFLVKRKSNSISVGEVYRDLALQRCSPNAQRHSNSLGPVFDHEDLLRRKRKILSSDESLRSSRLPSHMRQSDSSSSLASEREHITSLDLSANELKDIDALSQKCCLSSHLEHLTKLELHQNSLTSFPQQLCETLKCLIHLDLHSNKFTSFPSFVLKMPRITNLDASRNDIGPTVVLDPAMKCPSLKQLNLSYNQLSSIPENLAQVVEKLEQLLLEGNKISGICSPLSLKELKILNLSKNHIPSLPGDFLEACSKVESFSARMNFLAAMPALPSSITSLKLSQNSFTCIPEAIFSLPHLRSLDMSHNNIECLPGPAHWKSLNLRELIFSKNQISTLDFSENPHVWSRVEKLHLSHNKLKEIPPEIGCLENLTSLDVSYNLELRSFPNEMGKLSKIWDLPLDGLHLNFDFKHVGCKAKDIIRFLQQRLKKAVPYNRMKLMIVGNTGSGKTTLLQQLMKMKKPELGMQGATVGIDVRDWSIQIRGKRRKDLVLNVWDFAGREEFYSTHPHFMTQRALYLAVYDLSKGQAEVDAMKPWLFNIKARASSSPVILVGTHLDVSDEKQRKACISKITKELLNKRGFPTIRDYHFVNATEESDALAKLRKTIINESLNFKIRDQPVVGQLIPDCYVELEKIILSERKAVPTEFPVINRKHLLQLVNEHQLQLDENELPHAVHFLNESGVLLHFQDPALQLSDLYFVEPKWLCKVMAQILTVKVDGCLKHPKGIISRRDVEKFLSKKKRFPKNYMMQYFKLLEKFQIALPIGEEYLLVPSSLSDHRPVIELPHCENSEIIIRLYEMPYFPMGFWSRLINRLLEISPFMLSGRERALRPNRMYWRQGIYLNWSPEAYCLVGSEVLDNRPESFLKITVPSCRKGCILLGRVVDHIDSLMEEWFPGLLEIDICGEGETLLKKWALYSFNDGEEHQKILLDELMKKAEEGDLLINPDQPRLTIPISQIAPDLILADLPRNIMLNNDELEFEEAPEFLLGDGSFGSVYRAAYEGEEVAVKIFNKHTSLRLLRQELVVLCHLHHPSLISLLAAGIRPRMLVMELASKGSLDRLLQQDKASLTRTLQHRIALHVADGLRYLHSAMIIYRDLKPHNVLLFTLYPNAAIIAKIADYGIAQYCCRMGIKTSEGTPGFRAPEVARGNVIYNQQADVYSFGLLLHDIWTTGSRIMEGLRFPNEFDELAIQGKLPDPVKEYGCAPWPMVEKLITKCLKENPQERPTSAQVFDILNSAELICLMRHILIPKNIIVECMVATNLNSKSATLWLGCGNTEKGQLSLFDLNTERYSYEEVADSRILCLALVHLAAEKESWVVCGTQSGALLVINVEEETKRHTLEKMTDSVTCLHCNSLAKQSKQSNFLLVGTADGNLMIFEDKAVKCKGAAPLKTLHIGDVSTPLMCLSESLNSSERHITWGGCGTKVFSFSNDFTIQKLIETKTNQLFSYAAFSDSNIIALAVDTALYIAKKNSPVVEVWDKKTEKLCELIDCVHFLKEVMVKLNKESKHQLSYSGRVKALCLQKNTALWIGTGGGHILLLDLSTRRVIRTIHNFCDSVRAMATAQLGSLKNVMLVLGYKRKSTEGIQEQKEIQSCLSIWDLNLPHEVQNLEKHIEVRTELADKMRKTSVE

LRRK2 target engagement (KiNativ) ([1]; 10 mg/kg): 80–90% | LRRK2 target engagement (KiNativ) ([1]; 30–100 mg/kg): greater than 90% | inhibition at 50 mg/kg [4]: 35 to 40% | inhibition at 100 mg/kg [4]: 35 to 40%
Compound: CNc1nc(Nc2ccc(C(=O)N3CCOCC3)cc2OC)ncc1Cl [Compound 4]
concentration inducing dephosphorylation of Ser910 and Ser935 [2]: 1 to 3 µM | effect of the A2016T mutation on inhibition [3]: maintains inhibition of the A2016T mutation | interactions detected in KinomeScan [5]: no interactions detected with kinases other than G2019S LRRK2 with the exception of one mutant form of c-Kit (L576P) | lowest dose inhibiting Ser910 and Ser935 phosphorylation in mouse brain ([6]; mouse brain, intraperitoneal delivery): 50 mg/kg | inhibition of LRRK2 Ser910/Ser935 phosphorylation in brain ([6]; mouse, intraperitoneal 10 mg/kg): partial inhibition | inhibition of LRRK2 Ser910/Ser935 phosphorylation in brain ([6]; mouse, intraperitoneal 30 mg/kg): partial inhibition | inhibition of LRRK2 Ser910/Ser935 phosphorylation in tissues ([6]; mouse, intraperitoneal 50 mg/kg, all tissues): near complete inhibition | dephosphorylation of Ser910 and Ser935 of LRRK2 in tissues ([6]; mouse, intraperitoneal 100 mg/kg, kidney, spleen and brain): near complete dephosphorylation | concentration inducing dephosphorylation of Ser910 and Ser935 [7]: 1 to 3 µM | JNK1/2/3 inhibition (KiNativ) ([8]; 50 mg/kg): 35–40% | JNK1/2/3 inhibition (KiNativ) ([8]; 100 mg/kg): 35–40% | inhibition of kinases other than LRRK2 (KiNativ) [9]: ≤ 50%

LRRK2 inhibition (KiNativ) ([1]; brain, 100 mg/kg): no LRRK2 inhibition | effect of the A2016T mutation on inhibition [3]: dramatic resistance
Compound: COc1cc(C(=O)N2CCC(N3CCN(C)CC3)CC2)ccc1Nc1ncc2c(n1)N(C)c1ccccc1C(=O)N2C [LRRK2-IN-1, reference compound]
inhibition of phosphorylation of Ser910 and Ser935 of LRRK2 in mouse brain [10]: none of these compounds are capable of effectively inhibiting

Compound: COc1cc(N2CCC(N3CCN(C)CC3)CC2)ccc1Nc1ncc(Cl)c(Nc2ccccc2S(=O)(=O)C(C)C)n1 [TAE684]
inhibition of phosphorylation of Ser910 and Ser935 of LRRK2 in mouse brain [10]: none of these compounds are capable of effectively inhibiting

Compound: COc1cc(N2CCOCC2)ccc1Nc1ncc(F)c(Nc2ccccc2NS(C)(=O)=O)n1 [CZC-25146]
inhibition of phosphorylation of Ser910 and Ser935 of LRRK2 in mouse brain [10]: none of these compounds are capable of effectively inhibiting
